Source: ChEMBL document CHEMBL1126599, “Specific sequestering agents for the actinides. 21. Synthesis and initial biological testing of octadentate mixed catecholate-hydroxypyridinonate ligands” (J Med Chem, 1993)

Assays:
[1] = species on record: Mus musculus; test: Percent of injected 238-Plutonium(IV) in mice kidneys at 24 h; assay type: ADME, organism-based, Kidney; details: in vivo
How it was run: (§1)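 Mice received plutonium(IV)-238 citrate iv. At 1 h, normally fed mice got ligand at 30 μmol kg-1 in 0.14 M NaCl by ip injection, then water only. Each five-mouse group was housed in one metabolic cage to collect urine and feces. Mice were killed at 24 h. Pu was expressed as % of injected dose, normalized to 100% recovery. Kidneys and excreta were pooled per group. Saline-injected controls were killed at 24 h.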

[2] = species on record: Mus musculus; test: Percent of injected 238-Plutonium(IV) in mice liver at 24 h; assay type: ADME, organism-based; details: in vivo; how it was run: as §1
[3] = species on record: Mus musculus; test: Percent of injected 238-Plutonium(IV) in mice skeleton at 24 h; assay type: ADME, organism-based; details: in vivo; how it was run: as §1
[4] = species on record: Mus musculus; test: Percent of injected 238-Plutonium(IV) in mice soft tissue at 24 h; assay type: ADME, organism-based; details: in vivo; how it was run: as §1
[5] = species on record: Mus musculus; test: Percent of injected 238-Plutonium(IV) in mice whole body at 24 h; assay type: ADME, organism-based; details: in vivo; how it was run: as §1
[6] = Removal of 238-Plutonium(IV) in feces at 24 h; assay type: ADME; how it was run: as §1
[7] = Removal of 238-Plutonium(IV) in gastrointestinal (GI) contents at 24 h; assay type: ADME; how it was run: as §1
[8] = Removal of 238-Plutonium(IV) in urine after 0-4 h; assay type: ADME, tissue-based; how it was run: as §1
[9] = Removal of 238-Plutonium(IV) in urine after 4-24 h; assay type: ADME, tissue-based; how it was run: as §1
[10] = Removal of 238-Plutonium(IV) in urine after 0-24 h; assay type: ADME, tissue-based; how it was run: as §1
[11] = test system: Mus musculus; test: Percent of injected 238-Plutonium(IV) in mice kidneys at 24 hr (orally administered); assay type: ADME, organism-based, Kidney; details: in vivo, po
How it was run: (§2)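 Mice were fasted 18 h and given plutonium(IV)-238 citrate iv. At 3 min, ligand at 30 μmol kg-1 in 0.14 M NaCl was given by gastric intubation, with a little food at 4 h. Urine (0–4 h, 4–24 h) and feces were collected per five-mouse group in a metabolic cage. Mice were killed at 24 h. Tissue and GI Pu was expressed as % injected dose, normalized to 100% recovery. Kidneys and excreta were pooled per group. Fasted controls were included.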

[12] = test system: Mus musculus; test: Percent of injected 238-Plutonium(IV) in mice liver at 24 hr (orally administered); assay type: ADME, organism-based; details: in vivo, po; how it was run: as §2
[13] = test system: Mus musculus; test: Percent of injected 238-Plutonium(IV) in mice skeleton at 24 hr (orally administered); assay type: ADME, organism-based; details: in vivo, po; how it was run: as §2
[14] = test system: Mus musculus; test: Percent of injected 238-Plutonium(IV) in mice soft tissue at 24 hr (orally administered); assay type: ADME, organism-based; details: in vivo, po; how it was run: as §2
[15] = test system: Mus musculus; test: Percent of injected 238-Plutonium(IV) in mice whole body at 24 hr (orally administered); assay type: ADME, organism-based; details: in vivo, po; how it was run: as §2
[16] = Removal of 238-Plutonium(IV) in feces at 24 hr (orally administered); assay type: ADME; details: po; how it was run: as §2
[17] = Removal of 238-Plutonium(IV) in gastrointestinal (GI) contents at 24 hr (orally administered); assay type: ADME; details: po; how it was run: as §2
[18] = Removal of 238-Plutonium(IV) in urine after 0-24 hr (orally administered); assay type: ADME, tissue-based; details: po; in the assay text read “4-24 hr” for “0-24 hr”; how it was run: as §2
[19] = Removal of 238-Plutonium(IV) in urine after 0-4 hr (orally administered); assay type: ADME, tissue-based; details: po; how it was run: as §2
[20] = test system: Mus musculus; test: Percent of injected 238-Plutonium(IV) in mice kidney at 24 hr (orally administered); assay type: ADME, organism-based; details: in vivo, po; how it was run: as §2
[21] = Removal of 238-Plutonium(IV) in urine after 4-24 hr (orally administered); assay type: ADME, tissue-based; details: po; how it was run: as §2
[22] = Removal of 238-Plutonium(IV) in urine at 0-4 hr (orally administered); assay type: ADME, tissue-based; details: po; how it was run: as §2
[23] = Removal of 238-Plutonium(IV) in urine at 4-24 hr (orally administered); assay type: ADME, tissue-based; details: po; how it was run: as §2
[24] = Removal of 238-Plutonium(IV) in urine 0-4 h (orally administered); assay type: ADME; details: po; how it was run: as §2
[25] = Removal of 238-Plutonium(IV) in urine 4-24 hr (orally administered); assay type: ADME; details: po; how it was run: as §2

SMILES | ID [1] | ID [2] | ID [3] | ID [4] | ID [5] | ID [6] | ID [7] | ID [8] | ID [9] | ID [11] | ID [12] | ID [13] | ID [14] | ID [15] | ID [16] | ID [17] | ID [19] | further results
O=C(NCCCN(CCCCN(CCCNC(=O)c1cc(S(=O)(=O)O)cc(O)c1O)C(=O)c1cc(S(=O)(=O)O)cc(O)c1O)C(=O)c1cc(S(=O)(=O)O)cc(O)c1O)c1cc(S(=O)(=O)O)cc(O)c1O | 0.9% | 25% | 6.7% | 2.8% | 35% | 0.4% | 2.9% | 58% | 4% |  |  |  |  |  |  |  |  | 
O=C(NCCCN(CCCCN(CCCNC(=O)c1cccc(=O)n1O)C(=O)c1cccc(=O)n1O)C(=O)c1cccc(=O)n1O)c1cccc(=O)n1O | 0.2% | 8.9% | 7.5% | 1.6% | 18% | 21% | 36% | 23% | 2% |  | 11% | 12% | 1.3% | 24% | 50% | 1.4% | 23% | ID [20]: 0.1%; ID [21]: 2.7%
O=C(O)c1ccc(C(=O)NCCCN(CCCCN(CCCNC(=O)c2ccc(C(=O)O)c(O)c2O)C(=O)c2ccc(C(=O)O)c(O)c2O)C(=O)c2ccc(C(=O)O)c(O)c2O)c(O)c1O | 2.6% | 11% | 11% | 4.8% | 29% | 4.8% | 12% | 44% | 4.6% | 1.5% | 19% | 32% | 3.9% | 56% | 3.3% | 1% |  | ID [22]: 30%; ID [23]: 9.5%

More lines, main results first:

ID [1] | ID [2] | ID [3] | ID [4] | ID [5] | ID [6] | ID [7] | ID [8] | ID [9] | ID [11] | ID [12] | ID [13] | ID [14] | ID [15] | ID [16] | ID [17] | ID [19] | SMILES | further results
4.3% | 26% | 18% | 5.1% | 53% | 28% | 8.6% |  |  |  |  |  |  |  |  |  |  | O=C(NCCCN(CCCCN(CCCNC(=O)c1cccc(O)c1O)C(=O)c1cccc(O)c1O)C(=O)c1cccc(O)c1O)c1cccc(O)c1O | ID [10]: 9.4%
3.1% | 12% | 13% | 4% | 33% | 43% | 12% | 9.1% | 3.1% | 3% | 43% | 30% | 4.5% | 82% | 4.5% | 1.8% | 8.3% | O=C(NCCCN(CCCCN(CCCNC(=O)c1cccc(O)c1O)C(=O)c1cccc(=O)n1O)C(=O)c1cccc(O)c1O)c1cccc(O)c1O | ID [18]: 2.3%
2% | 21% | 12% | 2.4% | 37% | 31% | 20% | 7.9% | 4.1% | 3.3% | 35% | 26% | 4.7% | 68% | 13% | 1.9% |  | O=C(NCCCN(CCCCN(CCCNC(=O)c1cccc(O)c1O)C(=O)c1cccc(=O)n1O)C(=O)c1cccc(=O)n1O)c1cccc(O)c1O | ID [24]: 12%; ID [25]: 4%
